# Measurements reported in ChEMBL document CHEMBL4765355, “Synthesis of adenine dinucleosides SAM analogs as specific inhibitors of SARS-CoV nsp14 RNA cap guanine-N7-methyltransferase” (Eur J Med Chem, 2020).
# The source made the active and inactive calls. No cut-off for these calls is given here.
# Tests used:
# [1] = system: Severe acute respiratory syndrome-related coronavirus; assay: Inhibition of N7-MTase activity of N-terminal His6-tagged SARS-CoV nsp14 expressed in Escherichia coli using GpppAC4 and [3H]SAM as substrate at 50 uM preincubated with enzyme followed by substrate addition and measured after 30 mins by filter binding assay
# Method in brief: (§1)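 Filter binding assay in 40 mM Tris-HCl pH 8.0, 1 mM DTT, 1 mM MgCl2, 2 µM SAM, 0.1 µM 3H-SAM and 0.7 µM GpppAC4 RNA. Enzyme is nsp14 (50 nM), hRNMT (50 nM) or vaccinia D1–D12 (41 U). Compound is at 50 µM with 5% final DMSO. Reactions run 30 min at 30 °C, are stopped by ice-cold water dilution, and 3H on DEAE filters is counted. Percent inhibition is relative to a 5% DMSO control, mean of three experiments.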
# [2] = system: Severe acute respiratory syndrome-related coronavirus; assay: Binding affinity to SARS-CoV nsp14 assessed as increase in melting temperature at 1 mM at pH 7.5 by differential scanning fluorimetry
# Method in brief: (§2)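 Purified SARS-CoV nsp14 (5 µM) in 20 mM HEPES pH 7.5, 150 mM NaCl and 1X SYPRO orange, with 1 mM compound (DMSO stock; SAM and sinefungin from water). Protein is mixed with compound before dye is added. Fluorescence is read from 20 to 95 °C at 0.2 °C/min. Tm comes from curve fitting, and ΔTm is taken against a 5% DMSO control.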
# [3] = system: Severe acute respiratory syndrome-related coronavirus; assay: Inhibition of 2'-O-MTase activity of SARS-CoV nsp10/16 complex at 200 uM
# [4] = system: Severe acute respiratory syndrome-related coronavirus; assay: Binding affinity to SARS-CoV nsp14 assessed as melting temperature at 1 mM at pH 7.5 by differential scanning fluorimetry; method in brief: as §2
# Zika virus = assay: Inhibition of 2'-O-methyltransferase in Zika virus at 200 uM
# West Nile virus = assay: Inhibition of 2'-O-methyltransferase in West-Nile virus at 200 uM
# [5] = biological target: mRNA cap guanine-N(7) methyltransferase (Homo sapiens, UniProt O43148); assay: Inhibition of N-terminal His6-tagged human RNA-N7 MTase expressed in Escherichia coli using GpppAC4 and [3H]SAM as substrate preincubated with enzyme followed by substrate addition and measured after 30 mins by filter binding assay
# Sequence of mRNA cap guanine-N(7) methyltransferase (O43148 whole entry): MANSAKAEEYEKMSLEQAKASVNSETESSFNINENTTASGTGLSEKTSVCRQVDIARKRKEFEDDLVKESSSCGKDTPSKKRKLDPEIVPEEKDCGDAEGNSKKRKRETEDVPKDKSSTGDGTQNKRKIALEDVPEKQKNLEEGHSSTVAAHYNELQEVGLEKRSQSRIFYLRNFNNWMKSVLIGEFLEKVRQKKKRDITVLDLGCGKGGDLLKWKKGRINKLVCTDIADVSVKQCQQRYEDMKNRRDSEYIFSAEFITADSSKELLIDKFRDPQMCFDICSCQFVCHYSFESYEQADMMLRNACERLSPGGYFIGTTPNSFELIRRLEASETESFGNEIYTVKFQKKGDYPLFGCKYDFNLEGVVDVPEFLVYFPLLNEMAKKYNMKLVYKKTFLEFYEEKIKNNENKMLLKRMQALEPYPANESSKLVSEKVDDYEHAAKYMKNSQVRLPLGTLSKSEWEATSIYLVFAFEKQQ
# Method in brief: (§3)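 Dose-response filter binding assay with nsp14 or hRNMT (each 50 nM) pre-incubated with increasing compound concentrations (5% final DMSO). Then 0.7 µM GpppAC4, 2 µM SAM and 0.1 µM 3H-SAM are added in Tris pH 8.0/DTT/MgCl2, 30 min at 30 °C. IC50 is taken from a Hill slope fit, mean of three independent experiments.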
# [6] = biological target: RNA-N7 MTase (mRNA cap guanine-N(7) methyltransferase) (Homo sapiens, UniProt O43148); assay: Inhibition of N-terminal His6-tagged human RNA-N7 MTase expressed in Escherichia coli using GpppAC4 and [3H]SAM as substrate at 50 uM preincubated with enzyme followed by substrate addition and measured after 30 mins by filter binding assay; conditions: probe GpppAC4 and [3H]SAM; method in brief: as §1
# Sequence of RNA-N7 MTase (mRNA cap guanine-N(7) methyltransferase) (O43148 whole entry): as above
# [7] = Binding affinity to SARS-CoV nsp14 by TSA based analysis; set-up: species or system Severe acute respiratory syndrome-related coronavirus
# Method in brief: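 Thermal shift assay with nsp14 (5 µM) in HEPES pH 7.5/NaCl/SYPRO orange, using increasing compound concentrations and a 20–95 °C ramp. Apparent KD is obtained by nonlinear regression with a one-site specific binding Hill slope equation.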
# Orthopoxvirus vaccinia [8] = assay: Inhibition of N7-MTase activity of Vaccinia virus mRNA capping enzyme D1/D12 complex using GpppAC4 and [3H]SAM as substrate at 50 uM preincubated with enzyme followed by substrate addition and measured after 30 mins by filter binding assay; method in brief: as §1
# [9] = Inhibition of N7-MTase activity of N-terminal His6-tagged SARS-CoV nsp14 expressed in Escherichia coli using GpppAC4 and [3H]SAM as substrate preincubated with enzyme followed by substrate addition and measured after 30 mins by filter binding assay; set-up: species or system Severe acute respiratory syndrome-related coronavirus; method in brief: as §3
# Dengue virus = assay: Inhibition of 2'-O-methyltransferase in Dengue virus at 200 uM
# Orthopoxvirus vaccinia [10] = assay: Inhibition of 2'-O-methyltransferase activity of Vaccinia virus VP39 at 200 uM
smiles,measurement,setting,value
"Nc1ncnc2c1ncn2[C@@H]1OC(CN(CCO[C@@H]2[C@H](O)C(CO)O[C@H]2n2cnc3c(N)ncnc32)S(=O)(=O)c2ccc(Cl)c([N+](=O)[O-])c2)[C@@H](O)[C@H]1O (single isomer, unassigned)",inhibition,[1],97.2%
same,ΔTm,[2],10.8 °C
same,inhibition,[3],inactive
same,Tm,[4],> 40 °C
same,inhibition,Zika virus,inactive
same,inhibition,West Nile virus,inactive
same,IC50,[5],247000 nM
same,"inhibition at 0.5 h, 50 µM",[6],33.9%
same,Kd,[7],1300 nM
same,inhibition,Orthopoxvirus vaccinia [8],2.8%
same,IC50,[9],600 nM
same,inhibition,Dengue virus,inactive
same,inhibition,Orthopoxvirus vaccinia [10],inactive
